From ChEMBL document CHEMBL3351470, “Synthesis and Structure-Activity Relationships of α-Amino-γ-lactone Ketolides: A Novel Class of Macrolide Antibiotics” (2014)
Converted amounts (≈) assume the structure as drawn.

Columns and labels:
Format in all cases: functional
Staphylococcus aureus [1] = experiment: Antibacterial activity against erythromycin-susceptible Staphylococcus aureus by agar microdilution method
In short: (§1)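 Strains from an in-house culture collection (Pliva Research Institute). MIC determined by agar microdilution following NCCLS standards and reported in μg/mL. Erythromycin-susceptible strains are listed as Ery-S; the panel also includes inducibly resistant (iMLS), constitutively resistant (MLSB) and efflux-resistant (M) strains.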

Staphylococcus aureus [2] = experiment: Antibacterial activity against macrolide lincosamide- streptogramin B inducibly-resistant Staphylococcus aureus by agar microdilution method
In short: (§2)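 Agar microdilution MIC following NCCLS standards; strains taken from the Pliva Research Institute culture collection. Panel grouped by phenotype: erythromycin-susceptible, inducibly MLS-resistant (iMLS), constitutively MLSB-resistant and efflux-resistant (M). Azithromycin, telithromycin and cethromycin tested alongside as references. MIC reported in μg/mL.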

Staphylococcus aureus [3] = experiment: Antibacterial activity against macrolide lincosamide- streptogramin B-resistant Staphylococcus aureus by agar microdilution method; in short: as §2
Streptococcus pneumoniae [4] = experiment: Antibacterial activity against erythromycin-susceptible Streptococcus pneumoniae by agar microdilution method; in short: as §1
Streptococcus pneumoniae [5] = experiment: Antibacterial activity against macrolide lincosamide- streptogramin B inducibly-resistant Streptococcus pneumoniae by agar microdilution method; in short: as §2
Streptococcus pneumoniae [6] = experiment: Antibacterial activity against efflux-resistant Streptococcus pneumoniae by agar microdilution method; in short: as §2
Streptococcus pyogenes [7] = experiment: Antibacterial activity against erythromycin-susceptible Streptococcus pyogenes by agar microdilution method; in short: as §1
Streptococcus pyogenes [8] = experiment: Antibacterial activity against macrolide lincosamide- streptogramin B inducibly-resistant Streptococcus pyogenes by agar microdilution method; in short: as §2
Streptococcus pyogenes [9] = experiment: Antibacterial activity against efflux-resistant Streptococcus pyogenes by agar microdilution method; in short: as §2
Haemophilus influenzae = experiment: Antibacterial activity against Haemophilus influenzae by agar microdilution method; in short: as §1

Compound	MIC (Staphylococcus aureus [1])	MIC (Staphylococcus aureus [2])	MIC (Staphylococcus aureus [3])	MIC (Streptococcus pneumoniae [4])	MIC (Streptococcus pneumoniae [5])	MIC (Streptococcus pneumoniae [6])	MIC (Streptococcus pyogenes [7])	MIC (Streptococcus pyogenes [8])	MIC (Streptococcus pyogenes [9])	MIC (Haemophilus influenzae)
CC[C@H]1OC(=O)[C@H](C)C(=O)[C@H](C)[C@@H](O[C@@H]2O[C@H](C)C[C@H](N(C)C)[C@H]2O)[C@](C)(OC)C[C@@H](C)C(=O)[C@H](C)[C@H]2C(NC(=O)CCCCc3cnc4c(OC)cccc4c3)C(=O)O[C@@]21C (stereo not given in full)	1 µg/mL (≈ 1.15 µM)	1 µg/mL (≈ 1.15 µM)	> 64 µg/mL	≤ 0.125 µg/mL	2 µg/mL (≈ 2.3 µM)	4 µg/mL (≈ 4.61 µM)	≤ 0.125 µg/mL	4 µg/mL (≈ 4.61 µM)	4 µg/mL (≈ 4.61 µM)	16 µg/mL (≈ 18.4 µM)
CC[C@H]1OC(=O)[C@H](C)C(=O)[C@H](C)[C@@H](O[C@@H]2O[C@H](C)C[C@H](N(C)C)[C@H]2O)[C@](C)(OC)C[C@@H](C)C(=O)[C@H](C)[C@H]2C(NC(=O)CCc3cnc4ccccc4c3)C(=O)O[C@@]21C (stereo not given in full)	1 µg/mL (≈ 1.23 µM)	1 µg/mL (≈ 1.23 µM)	> 64 µg/mL	≤ 0.125 µg/mL	1 µg/mL (≈ 1.23 µM)	0.5 µg/mL (≈ 0.617 µM)	≤ 0.125 µg/mL	1 µg/mL (≈ 1.23 µM)	2 µg/mL (≈ 2.47 µM)	4 µg/mL (≈ 4.94 µM)
CC[C@H]1OC(=O)[C@H](C)C(=O)[C@H](C)[C@@H](O[C@@H]2O[C@H](C)C[C@H](N(C)C)[C@H]2O)[C@](C)(OC)C[C@@H](C)C(=O)[C@H](C)[C@H]2C(NC(=O)/C=C/CCc3cnc4c(OC)cccc4c3)C(=O)O[C@@]21C (stereo not given in full)	1 µg/mL (≈ 1.15 µM)	1 µg/mL (≈ 1.15 µM)	> 64 µg/mL	≤ 0.125 µg/mL	2 µg/mL (≈ 2.31 µM)	2 µg/mL (≈ 2.31 µM)	≤ 0.125 µg/mL	0.5 µg/mL (≈ 0.577 µM)	2 µg/mL (≈ 2.31 µM)	1 µg/mL (≈ 1.15 µM)
CC[C@H]1OC(=O)[C@H](C)C(=O)[C@H](C)[C@@H](O[C@@H]2O[C@H](C)C[C@H](N(C)C)[C@H]2O)[C@](C)(OC)C[C@@H](C)C(=O)[C@H](C)[C@H]2C(NC(=O)CCc3cnc4ccc(OC)cc4c3)C(=O)O[C@@]21C (stereo not given in full)	2 µg/mL (≈ 2.38 µM)	1 µg/mL (≈ 1.19 µM)	> 64 µg/mL	≤ 0.125 µg/mL	0.5 µg/mL (≈ 0.595 µM)	0.5 µg/mL (≈ 0.595 µM)	≤ 0.125 µg/mL	0.25 µg/mL (≈ 0.298 µM)	0.5 µg/mL (≈ 0.595 µM)	1 µg/mL (≈ 1.19 µM)
CC[C@H]1OC(=O)[C@H](C)C(=O)[C@H](C)[C@@H](O[C@@H]2O[C@H](C)C[C@H](N(C)C)[C@H]2O)[C@](C)(OC)C[C@@H](C)C(=O)[C@H](C)[C@H]2C(NC(=O)/C=C/CCc3cnc4ccccc4c3)C(=O)O[C@@]21C (stereo not given in full)	2 µg/mL (≈ 2.39 µM)	2 µg/mL (≈ 2.39 µM)	> 64 µg/mL	≤ 0.125 µg/mL	8 µg/mL (≈ 9.57 µM)	1 µg/mL (≈ 1.2 µM)	≤ 0.125 µg/mL	8 µg/mL (≈ 9.57 µM)	4 µg/mL (≈ 4.78 µM)	8 µg/mL (≈ 9.57 µM)
CC[C@H]1OC(=O)[C@H](C)[C@@H](O[C@H]2C[C@@](C)(OC)[C@@H](O)[C@H](C)O2)[C@H](C)[C@@H](O[C@@H]2O[C@H](C)C[C@H](N(C)C)[C@H]2O)[C@](C)(O)C[C@@H](C)CN(C)[C@H](C)[C@@H](O)[C@]1(C)O [AZITHROMYCIN]	1 µg/mL (≈ 1.34 µM)	> 64 µg/mL	> 64 µg/mL	≤ 0.125 µg/mL	> 64 µg/mL	4 µg/mL (≈ 5.34 µM)	≤ 0.125 µg/mL	> 64 µg/mL	1 µg/mL (≈ 1.34 µM)	1 µg/mL (≈ 1.34 µM)
CC[C@H]1OC(=O)[C@H](C)C(=O)[C@H](C)[C@@H](O[C@@H]2O[C@H](C)C[C@H](N(C)C)[C@H]2O)[C@](C)(OC)C[C@@H](C)C(=O)[C@H](C)[C@H]2C(N)C(=O)O[C@@]21C (stereo not given in full)	1 µg/mL (≈ 1.6 µM)	32 µg/mL (≈ 51.1 µM)	> 64 µg/mL	≤ 0.125 µg/mL	> 64 µg/mL	8 µg/mL (≈ 12.8 µM)	2 µg/mL (≈ 3.19 µM)	> 64 µg/mL	8 µg/mL (≈ 12.8 µM)	> 64 µg/mL
CC[C@H]1OC(=O)[C@H](C)C(=O)[C@H](C)[C@@H](O[C@@H]2O[C@H](C)C[C@H](N(C)C)[C@H]2O)[C@](C)(OC)C[C@@H](C)C(=O)[C@H](C)[C@H]2C(NC(=O)/C=C/CCc3cnc4ccc(OC)cc4c3)C(=O)O[C@@]21C (stereo not given in full)	2 µg/mL (≈ 2.31 µM)	2 µg/mL (≈ 2.31 µM)	> 64 µg/mL	≤ 0.125 µg/mL	8 µg/mL (≈ 9.24 µM)	4 µg/mL (≈ 4.62 µM)	≤ 0.125 µg/mL	0.25 µg/mL (≈ 0.289 µM)	4 µg/mL (≈ 4.62 µM)	1 µg/mL (≈ 1.15 µM)
CC[C@H]1OC(=O)[C@H](C)C(=O)[C@H](C)[C@@H](O[C@@H]2O[C@H](C)C[C@H](N(C)C)[C@H]2O)[C@](C)(OC)C[C@@H](C)C(=O)[C@H](C)[C@H]2C(NC(=O)CCc3cnc4c(OC)cccc4c3)C(=O)O[C@@]21C (stereo not given in full)	0.5 µg/mL (≈ 0.595 µM)	1 µg/mL (≈ 1.19 µM)	> 64 µg/mL	≤ 0.125 µg/mL	0.25 µg/mL (≈ 0.298 µM)	0.25 µg/mL (≈ 0.298 µM)	≤ 0.125 µg/mL	0.5 µg/mL (≈ 0.595 µM)	0.25 µg/mL (≈ 0.298 µM)	1 µg/mL (≈ 1.19 µM)
